Activity calls are given as the source filed them. The calls are words filed in the database; no cut-off is given here. Where only a bound is given, the exact number is not on record here.

The IC50 is the concentration at which inhibition is half-maximal.

The target of series [1] is T1, Amine oxidase [copper-containing] 3 (Homo sapiens) (UniProt Q16853).
T1 sequence (whole entry): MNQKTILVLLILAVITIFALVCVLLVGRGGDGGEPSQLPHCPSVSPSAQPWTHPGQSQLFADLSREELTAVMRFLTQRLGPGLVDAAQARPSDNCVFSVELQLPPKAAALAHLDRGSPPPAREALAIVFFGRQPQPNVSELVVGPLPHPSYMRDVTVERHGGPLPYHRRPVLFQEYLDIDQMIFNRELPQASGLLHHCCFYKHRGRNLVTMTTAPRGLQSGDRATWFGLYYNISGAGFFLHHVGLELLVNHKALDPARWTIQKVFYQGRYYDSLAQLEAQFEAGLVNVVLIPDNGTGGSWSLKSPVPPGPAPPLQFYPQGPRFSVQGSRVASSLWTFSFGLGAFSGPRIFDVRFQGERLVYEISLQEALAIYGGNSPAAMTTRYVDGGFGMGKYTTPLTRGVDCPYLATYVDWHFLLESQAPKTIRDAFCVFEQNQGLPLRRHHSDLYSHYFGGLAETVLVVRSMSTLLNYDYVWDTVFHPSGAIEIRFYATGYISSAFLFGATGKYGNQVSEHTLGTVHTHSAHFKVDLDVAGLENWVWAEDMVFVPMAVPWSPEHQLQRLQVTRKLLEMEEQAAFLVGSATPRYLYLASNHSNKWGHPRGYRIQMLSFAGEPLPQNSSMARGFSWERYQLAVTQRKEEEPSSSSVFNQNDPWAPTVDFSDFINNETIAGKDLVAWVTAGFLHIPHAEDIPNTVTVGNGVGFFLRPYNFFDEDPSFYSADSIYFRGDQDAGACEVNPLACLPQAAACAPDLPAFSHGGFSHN
Briefly: Inhibition of SSAO in human plasma at 30 uM using benzylamine as substrate preincubated for 2 hrs followed by substrate addition measured every 30 secs for 15 minutes by Amplex red dye based fluorescence assay.

In series [2] the target is T2, Lysyl oxidase homolog 2 (Homo sapiens, UniProt Q9Y4K0).
T2 sequence (Q9Y4K0 whole entry): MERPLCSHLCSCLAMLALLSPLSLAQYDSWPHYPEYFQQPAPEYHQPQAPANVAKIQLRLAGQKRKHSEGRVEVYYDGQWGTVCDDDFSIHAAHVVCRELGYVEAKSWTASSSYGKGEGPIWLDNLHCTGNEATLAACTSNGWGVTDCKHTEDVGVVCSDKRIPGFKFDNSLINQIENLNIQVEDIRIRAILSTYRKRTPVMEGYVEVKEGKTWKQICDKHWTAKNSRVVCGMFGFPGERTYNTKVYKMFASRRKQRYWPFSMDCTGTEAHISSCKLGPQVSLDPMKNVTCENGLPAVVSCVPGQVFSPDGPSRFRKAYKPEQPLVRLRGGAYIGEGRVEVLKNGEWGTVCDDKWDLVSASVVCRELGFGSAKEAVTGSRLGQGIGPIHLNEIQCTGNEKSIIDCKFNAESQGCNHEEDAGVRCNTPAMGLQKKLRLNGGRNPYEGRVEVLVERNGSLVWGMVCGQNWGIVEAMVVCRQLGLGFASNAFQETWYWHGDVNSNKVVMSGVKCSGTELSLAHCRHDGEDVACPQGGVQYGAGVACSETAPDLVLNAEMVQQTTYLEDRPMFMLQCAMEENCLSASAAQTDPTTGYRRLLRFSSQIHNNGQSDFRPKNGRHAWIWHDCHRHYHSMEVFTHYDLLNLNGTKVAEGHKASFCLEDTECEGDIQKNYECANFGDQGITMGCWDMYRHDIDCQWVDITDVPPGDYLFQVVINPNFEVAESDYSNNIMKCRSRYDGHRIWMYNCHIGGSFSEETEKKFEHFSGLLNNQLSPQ
The series can be described thus: Inhibition of full length recombinant human LOXL2 expressed in CHO cells spiked into human whole blood assessed as reduction in H2O2 production using DAP as substrate preincubated for 2 followed by substrate addition measured every 90 secs for 45 mins by Amplex red dye based fluorescence assay. The series is classed as cell-based. The method in brief:
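Human recombinant LOXL2 spiked into human whole blood. Oxidative deamination of 1,5-diaminopentane measured as H2O2 with Amplex Red. IC50 expressed as geometric mean x/÷ geometric SD with N.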

Series [3] addresses T2, Lysyl oxidase homolog 2. Briefly: Inhibition of full length recombinant human LOXL2 expressed in CHO cells assessed as reduction in H2O2 production using DAP as substrate preincubated for 2 hrs followed by substrate addition measured every 2 minutes for 50 minutes in presence of BSA by Amplex red dye based fluorescence assay. The method in brief: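 Serum-free concentrated conditioned medium from CHO cells stably expressing human LOXL2, supplemented with BSA. Compounds preincubated for 2 h (the screening preincubation time). Substrate was 1,5-diaminopentane, and the H2O2 formed was detected with Amplex Red. IC50 given as geometric mean x/÷ geometric SD over N determinations.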

The target in the next series is Cytochrome P450 2C9 (Homo sapiens, UniProt P11712). Briefly: Inhibition of CYP2C9 (unknown origin). The series is classed as ADME.
A further series addresses Cytochrome P450 3A4 (Homo sapiens, UniProt P08684). Briefly: Inhibition of CYP3A4 (unknown origin). The class given is ADME.
The target of the next series is Cytochrome P450 2D6 (Homo sapiens, UniProt P10635). Briefly: Inhibition of CYP2D6 (unknown origin). The class given is ADME.
Series [4] addresses T2, Lysyl oxidase homolog 2. The series can be described thus: Inhibition of full length recombinant human LOXL2 expressed in CHO cells assessed as reduction in H2O2 production using DAP as substrate preincubated for 2 hrs followed by substrate addition measured every 2 minutes for 50 minutes by Amplex red dye based fluorescence assay.
The target in series [5] is T3, Amine oxidase [flavin-containing] A (Homo sapiens, UniProt P21397).
T3 sequence (P21397 whole entry): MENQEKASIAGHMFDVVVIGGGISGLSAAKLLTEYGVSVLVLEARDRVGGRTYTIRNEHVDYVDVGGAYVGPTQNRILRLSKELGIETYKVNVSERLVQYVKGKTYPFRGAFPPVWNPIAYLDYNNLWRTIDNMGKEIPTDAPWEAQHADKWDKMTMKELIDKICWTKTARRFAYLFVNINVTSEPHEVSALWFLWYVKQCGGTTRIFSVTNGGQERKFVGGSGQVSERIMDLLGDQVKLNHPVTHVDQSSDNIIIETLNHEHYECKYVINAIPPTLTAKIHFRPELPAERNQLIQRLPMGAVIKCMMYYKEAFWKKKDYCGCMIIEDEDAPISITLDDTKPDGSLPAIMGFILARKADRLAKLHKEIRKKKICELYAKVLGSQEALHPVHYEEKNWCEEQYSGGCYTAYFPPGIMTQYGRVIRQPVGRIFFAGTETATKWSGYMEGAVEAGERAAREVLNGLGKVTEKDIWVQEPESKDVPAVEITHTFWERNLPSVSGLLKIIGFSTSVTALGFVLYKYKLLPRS
Briefly: Inhibition of recombinant human MAO-A at 30 uM using tyramine as substrate preincubated for 2 hrs followed by substrate addition measured every 30 secs for 10 minutes by Amplex red dye based fluorescence assay.

Cytochrome P450 3A4, sequence (P08684 whole entry): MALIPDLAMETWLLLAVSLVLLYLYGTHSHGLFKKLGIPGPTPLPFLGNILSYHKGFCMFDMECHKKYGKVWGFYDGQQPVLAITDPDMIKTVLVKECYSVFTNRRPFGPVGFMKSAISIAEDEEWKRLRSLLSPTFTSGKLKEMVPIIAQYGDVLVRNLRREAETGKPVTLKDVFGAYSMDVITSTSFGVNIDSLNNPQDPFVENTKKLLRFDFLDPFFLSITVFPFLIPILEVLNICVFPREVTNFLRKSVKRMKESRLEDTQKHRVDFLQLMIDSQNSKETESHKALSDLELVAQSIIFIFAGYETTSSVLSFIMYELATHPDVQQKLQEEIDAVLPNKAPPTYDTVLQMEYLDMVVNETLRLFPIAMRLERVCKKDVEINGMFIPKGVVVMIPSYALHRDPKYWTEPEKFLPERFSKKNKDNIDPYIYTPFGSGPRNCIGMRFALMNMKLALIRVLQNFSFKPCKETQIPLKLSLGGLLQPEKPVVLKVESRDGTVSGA
Cytochrome P450 2C9, sequence (P11712 whole entry): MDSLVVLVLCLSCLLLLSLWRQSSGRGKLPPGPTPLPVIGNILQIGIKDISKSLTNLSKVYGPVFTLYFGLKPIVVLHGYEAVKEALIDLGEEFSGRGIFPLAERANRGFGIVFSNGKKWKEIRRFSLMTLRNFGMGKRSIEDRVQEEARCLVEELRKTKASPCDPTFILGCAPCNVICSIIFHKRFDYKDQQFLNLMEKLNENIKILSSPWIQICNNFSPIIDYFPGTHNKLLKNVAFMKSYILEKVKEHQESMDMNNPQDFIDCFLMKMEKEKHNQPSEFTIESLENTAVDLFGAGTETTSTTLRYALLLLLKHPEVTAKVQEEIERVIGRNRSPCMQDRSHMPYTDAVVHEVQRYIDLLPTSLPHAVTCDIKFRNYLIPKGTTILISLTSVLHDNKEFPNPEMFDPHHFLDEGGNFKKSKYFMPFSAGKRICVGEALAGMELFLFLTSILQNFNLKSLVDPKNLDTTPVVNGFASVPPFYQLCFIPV
Cytochrome P450 2D6, sequence (P10635 whole entry): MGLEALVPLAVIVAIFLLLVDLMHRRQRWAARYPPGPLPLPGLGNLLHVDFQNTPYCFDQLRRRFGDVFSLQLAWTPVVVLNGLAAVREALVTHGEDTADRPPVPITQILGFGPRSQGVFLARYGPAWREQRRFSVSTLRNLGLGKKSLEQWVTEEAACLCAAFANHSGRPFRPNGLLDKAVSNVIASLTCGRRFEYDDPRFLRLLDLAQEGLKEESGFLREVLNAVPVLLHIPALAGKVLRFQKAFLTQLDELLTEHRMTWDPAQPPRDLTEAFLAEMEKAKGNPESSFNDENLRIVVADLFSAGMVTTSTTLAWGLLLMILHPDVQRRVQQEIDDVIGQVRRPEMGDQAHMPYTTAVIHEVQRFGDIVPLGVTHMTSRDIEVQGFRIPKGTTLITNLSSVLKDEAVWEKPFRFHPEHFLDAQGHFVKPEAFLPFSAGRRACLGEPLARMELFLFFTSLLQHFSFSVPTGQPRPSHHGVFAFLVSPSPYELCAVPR

As for `NCc1ccnc(Cl)c1`, in series [1], the inhibition entry is “inactive”. In addition, the 50% inhibitory concentration (IC50) on Lysyl oxidase homolog 2 [2] is 1.45 µM; on Lysyl oxidase homolog 2 [3], 0.19 µM; on Cytochrome P450 2C9, more than 30 µM; against Cytochrome P450 3A4, more than 30 µM; against Cytochrome P450 2D6 it was more than 30 µM; on Lysyl oxidase homolog 2 [4] it was 0.126 µM. Moreover, the “inhibition (INH)” value in series [5] is listed as “Not Active”.

These data come from ChEMBL document CHEMBL3994667, “Small Molecule Lysyl Oxidase-like 2 (LOXL2) Inhibitors: The Identification of an Inhibitor Selective for LOXL2 over LOX” (ACS Med Chem Lett, 2017).
